Laboratory results: PMC3961564 (The Journal of investigative dermatology, 2013)

Key:
cell growth = conditions: RWRPK by itself; ref Hocking et al., 2008; cited from earlier work
FN-null fibroblasts = test: FN-null cell survival on CBD/14 with peptide in solution; assay type: cell-based, mouse; conditions: serum-free DMEM, 1nM PDGF-BB, 3d, viable cells counted
Method in brief: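 Mouse FN-null fibroblasts were maintained in DMEM with 10% FBS. 96-well plates were precoated with 0.125μM GST-tagged CBD/14, blocked with 2% BSA for 2h and washed. Cells were seeded at 4,000/well for 4h at 37°C in serum-free DMEM, and BSA medium with soluble test compound ±1nM PDGF-BB was added. After 3d at 37°C, viable spread cells were counted in five 10x fields in three replicate wells (mean ± SD, n=15).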

P3 (FN1853-1877) (human) = test: radioligand binding
[1] = target: anastellin (FN630-704) with a Cys-tag at the C-terminus (human); test: radioligand binding
P4 (FN2043-2076) (human) = test: radioligand binding
[2] = target: FN668-704, second half of anastellin, with cysteine at the C-terminus (human); test: radioligand binding
[3] = target: Recombinant PDGF-BB (platelet-derived growth factor-BB) (UniProt P01127); test: SPR
[4] = target: 125I-PDGF-BB (125I-radiolabeled platelet-derived growth factor-BB) (UniProt P01127 82-190, 125I label (site not stated)); test: radioligand binding
Chain of 125I-PDGF-BB (125I-radiolabeled platelet-derived growth factor-BB) (UniProt P01127 82-190, 125I label (site not stated)) (P01127 82-190): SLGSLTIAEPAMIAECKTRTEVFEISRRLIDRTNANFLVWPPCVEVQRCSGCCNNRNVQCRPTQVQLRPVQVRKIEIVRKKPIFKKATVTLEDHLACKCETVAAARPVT

Chain of 125I-PDGF-BB (125I-radiolabeled platelet-derived growth factor-BB) (from UniProt P01127 82-190) (ligand) (P01127 82-190): as above
Chain of Recombinant PDGF-BB (platelet-derived growth factor-BB) (P01127 82-190): as above

Molecule: RWRPK
- Cell growth (cell growth): inhibits cell growth
- FN-null cell survival on CBD/14, peptide in solution (FN-null fibroblasts): does not collaborate with PDGF-BB

Molecule: QWNAPQPSHISKYILRWRPK [Peptide P11]
- FN-null cell survival on CBD/14, peptide in solution (FN-null fibroblasts): promoted PDGF-BB survival signals

Molecule: QPSHISKYILRWRPK [Peptide P5]
- FN-null cell survival on CBD/14, peptide in solution (FN-null fibroblasts): promoted PDGF-BB survival signals

Molecule: 125I-PDGF-BB (125I-radiolabeled platelet-derived growth factor-BB) (from UniProt P01127 82-190) (ligand)
- Kd (P3 (FN1853-1877) (human)): 87 nM
- Kd [1]: 90 nM
- Kd (P4 (FN2043-2076) (human)): 56 nM
- Kd [2]: 80 nM

Molecule: anastellin (FN630-704) with a Cys-tag at the C-terminus (domain or fragment)
- Kd [3]: 22.9 nM

Molecule: QLISHQQYGHQEVTRFDFTTTSTST [P2 (FN680-704)]
- Kd [4]: 110 nM

Molecule: QPSHISKYILRWRPKNSVGRWKEAT [P1 (FN634-658)]
- Kd [4]: 250 nM
